Compound activity as filed in PubChem.
XBP1 UPR activ – adaptive UPR (XBP1) activation; CHO-XBP1 luciferase reporter, IRE1-XBP1 UPR activation, luminescence; percent of tunicamycin response, DMSO as zero; activation, % at 20 µM; actives 0.33% (n = 330,000); AID 463104;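 active means versus positive control, 20 µM dose yields 30% or more activation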
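assay system = CHO-XBP1 luciferase reporter cells | amount = 1000 cells/well | buffer or medium = F12 plus 10% FBS | compound dosing = single point, 20 µM final compound, 1% DMSO | incubation = 16-18 h cell attachment at 37 °C, then 6 h compound exposure | detection = Steady-Glo luminescence read | controls = tunicamycin 10 µg/mL and vehicle-only wells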
Mdm2-MdmX inh – disrupts the human Mdm2-MdmX interaction. SaOS-2 split-luciferase Mdm2/MdmX complementation, luminescence. inhibition, % at 8 µM. actives 3% (n = 330,000);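 active means inhibition of at least 50% at 8 µM in the primary screen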
Target sequence (O15151 whole entry, looked up): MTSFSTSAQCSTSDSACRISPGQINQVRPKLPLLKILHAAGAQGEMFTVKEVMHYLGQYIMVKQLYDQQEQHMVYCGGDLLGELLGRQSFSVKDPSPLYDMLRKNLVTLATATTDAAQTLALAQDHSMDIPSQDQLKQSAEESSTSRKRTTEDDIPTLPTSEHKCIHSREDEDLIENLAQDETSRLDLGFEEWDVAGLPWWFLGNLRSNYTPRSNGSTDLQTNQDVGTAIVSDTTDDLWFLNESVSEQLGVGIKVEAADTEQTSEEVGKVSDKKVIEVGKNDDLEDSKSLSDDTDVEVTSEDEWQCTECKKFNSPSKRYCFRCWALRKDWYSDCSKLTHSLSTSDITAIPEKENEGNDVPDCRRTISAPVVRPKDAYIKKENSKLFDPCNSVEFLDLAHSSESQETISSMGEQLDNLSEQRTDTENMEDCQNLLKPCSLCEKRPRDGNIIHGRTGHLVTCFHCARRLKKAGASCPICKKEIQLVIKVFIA
Target sequence (Q00987 whole entry, looked up): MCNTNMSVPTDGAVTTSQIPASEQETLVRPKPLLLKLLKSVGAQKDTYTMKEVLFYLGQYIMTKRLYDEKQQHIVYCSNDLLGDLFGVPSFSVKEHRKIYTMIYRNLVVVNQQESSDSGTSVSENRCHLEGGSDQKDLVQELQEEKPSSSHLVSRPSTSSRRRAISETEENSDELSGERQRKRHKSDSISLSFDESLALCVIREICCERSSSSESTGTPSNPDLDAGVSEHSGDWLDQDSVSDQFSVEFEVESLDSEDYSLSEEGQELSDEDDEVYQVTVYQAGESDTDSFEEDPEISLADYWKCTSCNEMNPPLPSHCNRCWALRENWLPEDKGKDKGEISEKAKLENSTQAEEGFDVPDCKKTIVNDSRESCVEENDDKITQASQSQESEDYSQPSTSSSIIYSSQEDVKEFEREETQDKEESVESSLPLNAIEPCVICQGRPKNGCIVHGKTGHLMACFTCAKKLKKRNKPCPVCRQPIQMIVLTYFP
T cruzi repl – T. cruzi replication inhibition; actives 1.4% (n = 300,000); T. cruzi beta-gal in NIH3T3, luminescence, 90 h; AID 1885; inhibition, % (no concentration beside the values);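 active means mean inhibition across valid replicates above about 55%, limit read from the data; inconclusive means mean below that limit but half or more replicates reach it; inactive means mean below it, under half of replicates reach it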;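 further: signal also drops with host cell toxicity which is not excluded here; higher percent means less beta-gal luminescence so fewer parasites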
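Incubation – ≥90 h infection period, 3 h prior cell attachment · System – NIH/3T3 fibroblasts plus reporter T. cruzi · Doses – compound pinned at 50 nL/well, DMSO · Read-out basis – percent inhibition of parasite-derived β-gal signal · Signal – luminescent β-galactosidase signal after 60 min lysis · Also added – 5000 T. cruzi trypomastigotes/well · Medium – Low-serum DMEM with 2% FBS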
CSC inhib – cancer stem cell inhibition; cancer stem cell-like cells viability, luminescence; inhibition, % at 7.5 µM; actives 1.1% (n = 300,000); in the data active means inhibition above about 75%; inconclusive means no clear call, values can overlap the other calls; tested in HMLE shEcad cells
Beta cell apopt – blocks beta cell apoptosis; INS-1E cytokine-induced death, ATP luminescence, 48 h; percent of positive-control rescue, neutral wells zero; protection from apoptosis, % (no concentration beside the values); actives 0.8% (n = 300,000);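 active means Every replicate reaches about 75%, or at least half do and their mean reaches it too, limit read from the data; inconclusive means At least half of replicates reach the limit but their mean does not; inactive means Under half of replicates reach the limit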;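 further: higher means more ATP so stronger rescue from cytokine killing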
CHOP UPR activ – apoptotic UPR (CHOP) activation | actives 0.34% (n = 330,000) | activation, % at 10 µM | CHO-CHOP luciferase reporter, luminescence; percent of tunicamycin response over DMSO baseline | AID 449763;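 active means at 10 µM dose, activation of 40% or more, normalized to positive control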
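System: CHO CHOP reporter cells. Amount: 500 cells per well. Buffer or medium: F12 medium, 10% FBS. Compound dosing: one dose, 10 µM in 0.5% DMSO. Incubation: 6 h compound exposure at 37 °C after overnight seeding. Technique: Steady-Glo luciferase luminescence. Benchmarks: tunicamycin and DMSO controls.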
Each line names hits and unclear results; the compound was inactive in the other large screens. A selection: hits, their analogues and other compounds. The true share with any hit is near 5%.

Cc1ccc(S(=O)(=O)N2CCC(C(=O)NCc3ccncc3)CC2)cc1	none
CN(CCO)c1cc(NCCCN2CCC(Cc3ccccc3)CC2)c2nonc2c1[N+](=O)[O-]	T cruzi repl 65.0
COc1ccc(C)cc1NC(=O)CN1CCN(S(=O)(=O)c2ccc(C(C)C)cc2)CC1	T cruzi repl 62 (no result: Beta cell apopt)
Cc1nc(C)c(C(=O)NNC(=O)Nc2ccc(Cl)cc2)s1	none
CCOC(=O)c1c(-c2ccc(Cl)cc2)csc1NC(=O)CNCc1ccco1	CSC inhib 77
CC(C)c1ccc2c(c1)CCC1C(C)(CN)CCCC21C (centres undefined)	CSC inhib 116 (no result: XBP1 UPR activ, Mdm2-MdmX inh, CHOP UPR activ)
O=C(COc1ncnc2sccc12)Nc1cccc(S(=O)(=O)N2CCOCC2)c1	none (no result: T cruzi repl, CSC inhib)
CC1(c2ccc(OC(F)F)cc2)NC(=O)N(CC(=O)Nc2cccc(F)c2)C1=O (centres undefined)	none
CCN1CCN(c2oc(COc3ccc(-c4ccccc4)cc3)nc2C#N)CC1	T cruzi repl 60.9
COc1ccc(C(=O)NC(=C(Cl)Cl)S(=O)(=O)c2ccc(C)cc2)cc1	none (no result: XBP1 UPR activ, Mdm2-MdmX inh, CHOP UPR activ)
Fc1ccc(-c2nnc3ccc(N4CCCC4)nn23)cc1	none (no result: Beta cell apopt)
O=C(NCc1cccs1)c1cc(-c2ccncc2)nc2ccc(Br)cc12	T cruzi repl 54.8
CCOC(=O)c1c(CCl)nc2ccccc2c1-c1ccccc1	none
Cc1ccc2nc3c(cc(C(N)=S)c(=N)n3CCCOC(C)C)c(=O)n2c1	T cruzi repl 64 (no result: CSC inhib)
CCOC(=O)c1cc(-c2cccs2)nc2c1c(C)nn2-c1ccccn1	CSC inhib 104
Cc1ccc(-c2c[n+](CC(=O)c3ccc(Br)cc3)c3n2CCCCC3)cc1	T cruzi repl 73.6
CC(=O)N1CCN(C(=O)c2ccc(S(=O)(=O)Nc3cccc(C(F)(F)F)c3)cc2)CC1	none
CCCSc1nnc(CSc2nc3ccccc3s2)n1-c1ccccc1	CSC inhib 86
COc1ccc(/C=C/c2ccc3c(Br)ccc(O)c3n2)cc1	CSC inhib 89
CN1CCc2c(sc(NC(=O)c3ccc4ccccc4c3)c2C(N)=O)C1	T cruzi repl 55
CCN1CCN(CC(=O)Nc2ccc(S(=O)(=O)N3C(C)CCCC3C)cc2)CC1 (centres undefined)	T cruzi repl 58
CS(=O)(=O)N1c2ccccc2[C@]2([C@@]34C[C@H]5C(=O)N[C@@H](Cc6ccccc6)C(=O)N5[C@@H]3N(S(C)(=O)=O)c3ccccc34)C[C@H]3C(=O)N[C@@H](Cc4ccccc4)C(=O)N3[C@H]12	none
Cc1cccc(/C=N\NC(=O)c2ccc(Cl)cc2)c1O	T cruzi repl 64, Beta cell apopt 96
CN1/C(=C\C(=O)C[n+]2ccc(C(=O)c3ccccc3)cc2)C(C)(C)c2ccccc21	Beta cell apopt 103.0
Cc1ccc(/C=C/c2ccc3cccc(O)c3n2)s1	none
O=[N+]([O-])c1nn(-c2ccc(Cl)cc2)n(O)c1=NCc1ccccc1Cl	none
Nc1c(C(=O)O)ccc2c1C(=O)c1ccccc1C2=O	none
O=C1C=C(c2ccc(F)cc2OCc2ccccc2)C[C@@H](c2ccc3c(c2)OCO3)C1	none (no result: T cruzi repl)
CC(C)Cc1nnc(NC(=O)c2cccc(S(=O)(=O)N3CCOCC3)c2)s1	none (no result: T cruzi repl)
O=C(CC1CC2CCC1C2)NCCc1ccc(Cl)cc1 (centres undefined)	Beta cell apopt 84.9
CC(C)COc1ccc(-c2nn(-c3ccccc3)cc2/C=C2/SC(=S)N(CC(=O)O)C2=O)cc1	CSC inhib active
CNC(=O)n1cc(C)c(-c2cccs2)n1	none
Cc1ccccc1N=C1SC(CC(=O)Nc2ccc3ccccc3c2)C(=O)N1Cc1ccccn1 (centres undefined)	CSC inhib 78
CCOC(=O)c1[nH]cnc1N=Nc1c(O)ccc2ccccc12	Beta cell apopt 97 (no result: XBP1 UPR activ, Mdm2-MdmX inh, CHOP UPR activ)
O=C(COc1ccc(Br)cc1Cl)NC1CCN(Cc2ccccc2)CC1	T cruzi repl 61
OC1(c2ccc(Cl)c(Cl)c2)C[n+]2ccccc2N1Cc1ccccc1 (centres undefined)	none
O=C(NNc1ccccc1)C(=O)NNS(=O)(=O)c1ccc(CCCl)cc1	T cruzi repl 72, CSC inhib 105
CCC(=O)NC(c1ccc(C)cc1)c1cc([N+](=O)[O-])c2cccnc2c1O (centres undefined)	T cruzi repl 63.0, CSC inhib 100.4, Beta cell apopt 83.1 (no result: XBP1 UPR activ, Mdm2-MdmX inh, CHOP UPR activ)
CC1=CC(C)(C)N(C(=O)CCl)c2cc(C)ccc21	none
CCN(CC)S(=O)(=O)c1cccc(-c2nnc(SCCCC(=O)c3ccccc3)o2)c1	T cruzi repl 66
COc1ccc(CCn2c(SCCN3CCCCC3)nc3ccccc3c2=O)cc1OC	T cruzi repl 66.6
Cc1ccc(C(=O)C=CNNC(=O)c2ccccc2)cc1	none
COc1cccc(N/N=C/c2cccc(Br)c2O)c1	T cruzi repl 64.8
CC(C)N1CCN(Cc2ccoc2)CC1CCO (centres undefined)	none (no result: Beta cell apopt)
CCN1C/C(=C/c2cccc([N+](=O)[O-])c2)C(=O)/C(=C/c2cccc([N+](=O)[O-])c2)C1	CSC inhib 84.8, Beta cell apopt 97.9 (no result: XBP1 UPR activ, Mdm2-MdmX inh, T cruzi repl, CHOP UPR activ)
O=C(CN1C(=O)C2C3C=CC(C3)C2C1=O)Nc1nc2ccccc2[nH]1 (centres undefined)	none
COc1ccc(Cn2c(C)c(C)c(C#N)c2NC(=O)Nc2cccc(Cl)c2)cc1	none
CC(C)CN1CCNC(=O)C1CC(=O)NCc1cnn(-c2cccc(F)c2)c1 (centres undefined)	none
O=C1C=C(c2ccc(F)cc2OCc2ccccc2)C[C@@H](c2ccc(Cl)cc2)C1	Beta cell apopt 110.8 (no result: T cruzi repl)
Cc1cccc(C2(c3cccc(C)c3)OC(=O)c3ccccc32)c1	Beta cell apopt 124.4
CCCCN(C)CCCNC(=O)c1ccc2c(c1)N(CC)C(=O)c1ccccc1S2=O (centres undefined)	T cruzi repl 61
O=C(Nc1ncc(Cc2cccc([N+](=O)[O-])c2)s1)c1ccco1	CSC inhib 97
Cc1occc1-c1nnc(SCC(=O)Nc2ccccc2)n1C(C)c1ccccc1 (centres undefined)	none
Cc1cc(C)n(CC(=O)N/N=C/c2ccc([N+](=O)[O-])s2)n1	T cruzi repl 59
O=S(=O)(NCc1ccncc1)c1ccc(S(=O)(=O)NCC2CCCO2)cc1 (centres undefined)	CSC inhib 140
Cc1ccc(NC(=O)c2cc3cccc([N+](=O)[O-])c3[nH]2)cc1	none
COc1cc(C[C@H](C)[C@H](C)Cc2ccc3c(c2)OCO3)ccc1O	CSC inhib 127
